FGF22 binding: FGF22 (human) thermal shift binding. Q9HCT0. recombinant FGF22 thermal shift, SYPRO orange fluorescence; percent of sucrose octasulfate shift, DMSO zero. activity (Tm shift, normalised), % at 9.99 µM. 1.5% of 340,000 active;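 active means mean Tm shift, scaled 0 neutral to 100 positive control, at about 1.3% or above, every replicate too, limit read from the data; inconclusive means no clear call, values can overlap the other calls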
Target sequence (Q9HCT0 whole entry, looked up): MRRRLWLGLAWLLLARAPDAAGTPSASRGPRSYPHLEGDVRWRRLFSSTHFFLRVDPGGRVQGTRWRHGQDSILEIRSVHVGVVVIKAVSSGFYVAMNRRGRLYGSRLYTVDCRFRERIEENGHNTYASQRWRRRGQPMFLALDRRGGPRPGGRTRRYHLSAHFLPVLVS
PGC1a acetyl inh: modulators of PGC1a acetylation; inhibition, % at 15.6 µM; 0.17% of 350,000 active; U2OS PGC1a acetylation, AlphaScreen anti-acetyl-lysine; with virally co-expressed GCN5 acetyltransferase;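 active means every replicate shows inhibition of at least 40%; inconclusive means mean inhibition at least 40% but some replicate below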
ERAP1 inh: ERAP1 (human) enzyme inhibition. recombinant ERAP1, Leu-AMC fluorescence, 60 min. 0.15% of 340,000 active. inhibition, % at 10.7 µM. AID 652197. Q9NZ08;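 active means mean replicate inhibition of at least 30%, or all replicates individually reaching that 30% level; inactive means mean below 30% and not every replicate reaching it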
Cneo AK release: causes C. neoformans cell lysis. adenylate kinase release luminescence, 4 h; normalised: neutral wells 0, clomiphene wells 100. lysis activity, % at 15 µM. 0.2% of 360,000 active;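 active means mean lysis activity across replicates of at least 80%, whatever share of replicates individually reach that level; inactive means mean lysis activity below 80%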
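Test system: log-phase Cryptococcus neoformans yeast cells. Input: 5 × 10^6 yeast cells/mL. Medium: fresh YPD growth medium. Doses: single dose. Incubation: static 4 h at 37 °C with compound, 1 h detection. Measured by: luminescent adenylate kinase detection reagent. Read-out: signal increase indicating cell lysis. Benchmarks: Clomiphene.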
rRNA inh HTS: selective bacterial rRNA inhibition in E. coli | E. coli WT GFP vs humanized-ribosome RFP mutants, fluorescence, 24 h; hits give low values; DMSO median 0, no signal -100 | GFP signal change (wild-type ribosome), % (test concentration not listed) | 1.6% of 350,000 active | AID 720706;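 active means significant combined selectivity score with lowered wild-type GFP, culture density cut under 30%, mutant RFP and density less affected; inactive means any of these conditions unmet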
HIV Env fusion: HIV envelope-mediated fusion inhibition. HeLa-JRFL Env/CEM21 cell fusion, luciferase. 1.1% of 360,000 active. inhibition, % at 12.3 µM;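 active means mean replicate inhibition score of at least 50 and every replicate individually at or above 50; inconclusive means only one of the two criteria met; inactive means mean below 50 and not all replicates reaching 50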
A number is an active result; i = inactive; ? = inconclusive; nt = no result shown; [ ] = dose if it differs, or a comment. Rows were chosen to be rich in hits. Some 3.5% of all compounds tested hit in one or more screens of this group.

SMILES	FGF22 binding	PGC1a acetyl inh	ERAP1 inh	Cneo AK release	rRNA inh HTS	HIV Env fusion
CNC[C@H]1Oc2ncc(-c3ccc(OC)cc3)cc2C(=O)N([C@H](C)CO)C[C@@H]1C	i	i	i	i	i	i
O=C(C[n+]1ccccc1)N/N=C/c1ccccc1[N+](=O)[O-]	43.2	i	i	nt	i	i
CC(C)CCN(C(=O)c1csnn1)C(C(=O)NC1CCCCC1)c1ccc(F)cc1 (stereo unspecified)	i	nt	i	i	i	59
COC(=O)CNC(=O)CSc1nc2c(sc(=S)n2-c2ccccc2)c(=O)[nH]1	i	i	i	i	i	i
Cc1ccc(NC(=O)CCNC(=O)c2ccccc2Cl)cc1S(=O)(=O)N(C)C	nt	i	nt	i	nt	i
CCc1nc2ccc(C(=O)NCCCN(C)C)cn2c1N(C)Cc1ccc(OC)cc1	i	nt	i	i	i	i
CCCCS(=O)(=O)N1CCCC(C(=O)N2CCOCC2)C1 (stereo unspecified)	i	i	i	i	i	i
COc1ccccc1C(=O)Nc1ccc(NC(=O)c2ccco2)cn1	i	i	i	nt	i	i
Cc1ccc(S(=O)(=O)N2CCN(C(=O)c3ccccn3)CC2)cc1	43	i	i	i	i	i
COc1ccc2c(-c3ccccc3)cc(SCC(=O)NC(N)=O)nc2c1	i	i	i	nt	i	i
CN(Cc1ccccc1)C1=CC(=[N+]2CCCCC2)CC(C)(C)C1	i	i	i	i	-51.5	i
Cc1cc(=O)oc2c3c(cc(OCC(=O)NC(Cc4ccc(Cl)cc4)C(=O)O)c12)OC(C)(C)CC3 (stereo unspecified)	i	i	i	i	-38	nt
N#Cc1c(F)cccc1NCc1cccnc1	i	nt	i	i	i	i
C[C@H]1CN([C@@H](C)CO)S(=O)(=O)c2ccc(-c3ccc(F)cc3)cc2O[C@H]1CN(C)Cc1cccc(F)c1	nt	i	nt	nt	i	62[16.7 µM]
O=C(Nc1ccc([N+](=O)[O-])cc1)c1ccc(S(=O)(=O)N2CCCC2)cc1	i	nt	i	i	i	i
Cc1ccc(Nc2n[nH]c(=S)s2)cc1	i	i	i	i	i	i
O=C(CCN1C(=O)/C(=C/c2cccc(Br)c2)SC1=S)Nc1cccnc1	i	i	i	nt	i	i
O=C(COc1cccnc1[N+](=O)[O-])N1N=C(c2ccc(Cl)cc2)CC1c1ccco1 (stereo unspecified)	i	i	i	nt	-20	i
Cc1ccc(C)c(-n2nnnc2SCC(=O)c2ccc3c(c2)NC(=O)CO3)c1	nt	i	nt	i	nt	i
Cc1ccc(-c2ccc3c(c2)O[C@@H](CN(C)Cc2ccc(F)cc2)[C@@H](C)CN([C@@H](C)CO)S3(=O)=O)cc1	i	i	i	i	i	nt
O=C(Nc1ccc2c(c1)OCCO2)C(=S)NCc1ccccc1	i	i	i	nt	-31.8	i
COc1ccc(C(=O)C(CN2CCOCC2)c2ccccc2)cc1F (stereo unspecified)	nt	114	nt	nt	nt	nt
O=C(CCC(=O)Nc1ccccc1Cl)NNC(=S)Nc1ccccc1C(F)(F)F	i	nt	i	i	i	i
COc1ccccc1C(=O)N/C(=C\c1ccc(Br)cc1)C(=O)N1CCCC1	i	i	i	i	-40.2	i
OC1CCCN(c2c3c(nc4cc(-c5cccc(Cl)c5)nn24)CCC3)C1 (stereo unspecified)	nt	i	nt	i	nt	nt
SMILES	FGF22 binding	PGC1a acetyl inh	ERAP1 inh	Cneo AK release	rRNA inh HTS	HIV Env fusion
CCCOc1ccccc1NC(=O)c1c(-c2ccccc2)noc1C	i	i	nt	i	i	65
CCn1c(SCC(=O)N/N=C/C=C/c2ccco2)nc2ccccc21	nt	nt	nt	nt	nt	i
O=C(Nc1ccc(S(=O)(=O)N2CCCCC2c2cccnc2)cc1)c1ccccc1F (stereo unspecified)	i	i	i	i	i	i
COc1ccc(CN=C2NN=C(c3cccc(OC)c3)CS2)cc1	43.2	nt	i	nt	i	i
O=c1oc(-c2ccccc2)nc2sc3c(c12)CCCC3	nt	i	nt	i	nt	nt
Cc1ccsc1/C=N/NC(=O)c1nnn(-c2nonc2N)c1C(C)C	i	i	i	i	-18	i
CC1(/[N+]([O-])=C/c2ccc(F)cc2)CCCCC1=O (stereo unspecified)	i	nt	nt	nt	i	i
O=C(c1ccc(C(F)(F)F)cc1)N1CCC(=O)N(C(COCc2ccccc2)Cc2ccccc2)CC1 (stereo unspecified)	i	i	i	i	i	63.3
COc1ccc(C(=O)N/N=C/c2ccc(N3CCOCC3)s2)cc1OC	i	i	i	i	-16	nt
CC(C)c1ccc(/C=C/C(=O)N2CCCCCC2)cc1	i	nt	i	nt	-26	i
CCOC(=O)C1=C(C)NC(=O)NC1c1ccc(OCCO)c(OC)c1 (stereo unspecified)	nt	i	nt	i	nt	nt
CCCN(CC(=O)Nc1ccccc1C)C(=O)c1ccc(-c2ccc([N+](=O)[O-])cc2)o1	i	i	i	i	i	nt
O=C1C(Cl)=C(N2CCCCCC2)C(=O)N1c1ccccc1	nt	i	nt	i	nt	105
CCc1cc2c(N3CCN(C(=O)c4ccco4)CC3)ncnc2s1	i	i	i	i	-30	i
CCCNC(=O)N1C[C@H]2[C@@H](c3ccccc31)[C@@H](CO)N2Cc1ccc(F)cc1	i	i	i	i	i	nt
Oc1ccc(C=NNc2ccccn2)c(O)c1	i	nt	i	nt	i	69
COCCN1C(=O)c2oc3ccccc3c(=O)c2C1c1ccc(O)c(OC)c1 (stereo unspecified)	i	i	nt	i	i	i
Cc1cc(C)c2c(c1)OC(=O)CC2c1ccc2c(c1)OCO2 (stereo unspecified)	i	i	nt	i	i	i
O=C(C[C@H]1C=C[C@@H](NC(=O)CCN2CCCCC2)[C@H](CO)O1)Nc1nccs1	i	i	i	i	i	i
CCOC(=O)c1[nH]c2ccccc2c1NC(=O)c1ccc(Br)o1	i	i	i	i	-19	nt
COc1cccc(Cn2c(=O)sc3ccccc3c2=O)c1	43.3	i	i	nt	i	i
COc1ccc(CCNC(=O)CCN2C(=O)C3CC=CCC3C2=O)cc1OC (stereo unspecified)	nt	i	nt	i	nt	i
Cc1ccc(CN2CCNC(=O)C2CC(=O)N(C)CCc2ccccc2)cc1 (stereo unspecified)	i	i	i	i	i	i
CC(=O)Nc1c(O)nc(SC/C=C/CSc2nc(O)c(NC(C)=O)c(=O)[nH]2)[nH]c1=O	43.0	nt	i	nt	i	i
Cc1ccc(C(=O)c2cc(C)sc2N)cc1	43	nt	i	nt	nt	i
CN(C)c1cc(N/N=C\c2ccccc2)nc(N(C)C)n1	43	i	i	nt	i	i

Compound activity (PubChem)
